Our source for the IC50, Relative potency and Ratio values is ChEMBL document CHEMBL1133548, “Semisynthesis of antitumoral acetogenins: SAR of functionalized alkyl-chain bis-tetrahydrofuranic acetogenins, specific inhibitors of mitochondrial complex I” (J Med Chem, 2000).

Assay [1] is described as follows: Inhibition of NADH decylubiquinone (DB) oxidoreductase activity. Further details: species or system Bos taurus. Put shortly:
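Beef heart submitochondrial particles from sonicated frozen-thawed mitochondria, NADH-activated (300 µM) at 0.5 mg·mL⁻¹. Assay at 22 °C in 50 mM K phosphate pH 7.4, 1 mM EDTA, 0.28 nM complex I, with 75 µM NADH, 30 µM decylubiquinone, 2 µM antimycin and 2 mM KCN. Inhibitor titrated as ethanolic additions (5 min on ice each). NADH loss read at 340 nm; IC50 taken at 50% inhibition.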

The nature of assay [2]: Percent of relative potency by NADH oxidase assay. Put shortly:
(§1)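 Derived value: the compound's NADH oxidase IC50 expressed relative to that of the reference acetogenin. The oxidase assay used NADH-activated beef heart submitochondrial particles (0.28 nM complex I) oxidising 75 µM NADH aerobically without added quinone, at 22 °C and pH 7.4. Inhibitor was added stepwise with 5 min incubations on ice, and NADH decrease was followed at 340 nm.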

Assay [3] addresses Mitochondrial complex I; NADH oxidoreductase (Bos taurus, UniProt P25708+P52505). Put plainly: Inhibition of NADH oxidase activity. It is filed as protein-complex assay. In short, it runs like this: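 Beef-heart submitochondrial particles (sonicated frozen-thawed mitochondria), preactivated with 300 µM NADH, assayed at 22 °C in 50 mM potassium phosphate pH 7.4, 1 mM EDTA (0.28 nM complex I). Aerobic oxidation of 75 µM NADH with no added quinone, followed at 340 nm. Ethanolic compound added cumulatively, 5 min on ice per step, ethanol ≤2%. IC50 is the final concentration giving 50% inhibition.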

Assay [4] addresses Mitochondrial complex I; NADH oxidoreductase (Bos taurus) (UniProt P25708+P52505). Put plainly: Relative potency of inhibition of NADH oxidase (IC50); 4-dehydroxy-4-hydroxylimonorolliniastatin-1 as standard. It is filed as protein-complex assay. In short, it runs like this:
as §1

A short description of assay [5]: Ratio of IC50 of DB to that of NADH oxidase. Put shortly: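 Ratio of two IC50 values measured on NADH-activated beef heart submitochondrial particles (0.28 nM complex I, 22 °C, pH 7.4 phosphate/EDTA). The numerator IC50 comes from NADH:decylubiquinone oxidoreductase (75 µM NADH, 30 µM DB, plus antimycin and cyanide). The denominator IC50 comes from aerobic NADH oxidase (75 µM NADH, no added quinone). Both activities were read at 340 nm.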

Each structure is given as a SMILES string. pIC50: −log10 of the molar value.

Mitochondrial complex I; NADH oxidoreductase, sequence (P25708 21-464 limits assumed, other chains not shown): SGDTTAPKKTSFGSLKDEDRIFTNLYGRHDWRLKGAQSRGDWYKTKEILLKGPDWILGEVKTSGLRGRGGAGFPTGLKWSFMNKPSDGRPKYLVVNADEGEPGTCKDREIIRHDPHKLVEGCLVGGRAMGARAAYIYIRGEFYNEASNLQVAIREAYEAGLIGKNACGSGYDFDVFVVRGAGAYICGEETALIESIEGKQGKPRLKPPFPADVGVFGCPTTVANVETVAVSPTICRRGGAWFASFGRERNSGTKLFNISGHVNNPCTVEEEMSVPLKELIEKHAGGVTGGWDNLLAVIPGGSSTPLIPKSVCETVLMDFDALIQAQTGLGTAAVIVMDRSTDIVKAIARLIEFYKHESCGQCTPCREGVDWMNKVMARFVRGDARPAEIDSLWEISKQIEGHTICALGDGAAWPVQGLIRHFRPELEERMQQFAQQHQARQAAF

As to `CCCCCC/C(CCC[C@H](O)[C@H]1CC[C@H]([C@H]2CC[C@H]([C@H](O)CCCCCCCCCCCCC3=C[C@H](C)OC3=O)O2)O1)=N\O`, the pIC50 in assay [1] was 9.05; in assay [3], 9.13. The Relative potency in assay [2] was found to be 33.8; in assay [4] it was 3. In assay [5], the Ratio stood at 1.2.

Regarding `CCCCCCCCCC[C@H](O)[C@H]1CC[C@@H]([C@@H]2CC[C@H]([C@H](O)CCCCCCCCCCC(=O)CC3=C[C@H](C)OC3=O)O2)O1`, the pIC50 in assay [1] is 9.35; in assay [3], 9.38. Besides, the Relative potency in assay [2] was 59.5; in assay [4], 1.7. In assay [5], the Ratio was determined as 1.1.

Take `CCCCCC[C@H](CCC[C@@H](N=[N+]=[N-])[C@H]1CC[C@H]([C@H]2CC[C@H]([C@H](CCCCCCCCCCCCC3=C[C@H](C)OC3=O)N=[N+]=[N-])O2)O1)N=[N+]=[N-]`: the pIC50 is 6.50 in assay [1] and 7.74 in assay [3]. The compound further yielded a Relative potency in assay [4] of 72. The Ratio in assay [5] is 17.

On to `CCCCCCCCCC/C(=N\O)[C@H]1CC[C@@H]([C@@H]2CC[C@H]([C@H](O)CCCCCCCCCC/C(CC3=C[C@H](C)OC3=O)=N\O)O2)O1`, for which the values for the pIC50 in assay [1] and in assay [3] were 9.41 and 9.47, respectively. In addition, the figures for the Relative potency in assay [2] and in assay [4] were 73.5 and 1.4, respectively. Moreover, the Ratio in assay [5] was found to be 1.1.

On to `CCCCCCCCCC[C@H](O)[C@H]1CC[C@@H]([C@@H]2CC[C@H]([C@H](O)CCCCCCCCCC[C@@H](O)CC3=C[C@H](C)OC3=O)O2)O1` [rolliniastatin-1], for which the pIC50 is 9.13 in assay [1] and 9.22 in assay [3]. For the same compound, the results for the Relative potency in assay [2] and in assay [4] were 41.7 and 2.4, respectively. For the same compound, the Ratio in assay [5] came to 1.2.

Turning to `CCCCCC(CCCC[C@H](OS(C)(=O)=O)[C@H]1CC[C@H]([C@H]2CC[C@H]([C@@H](CCCCCCCCCCCCC3=C[C@H](C)OC3=O)OS(C)(=O)=O)O2)O1)OS(C)(=O)=O` (stereo partly specified), the pIC50 is 7.19 in assay [1] and 8.54 in assay [3]. Moreover, the Relative potency in assay [4] stood at 12. In addition, the Ratio in assay [5] was determined as 22.

Regarding `CCCCCCC(=O)CCC[C@H](O)[C@H]1CC[C@H]([C@H]2CC[C@H]([C@H](O)CCCCCCCCCCCCC3=C[C@H](C)OC3=O)O2)O1`, the negative logarithm of the IC50 (pIC50) in assay [1] is 8.89; in assay [3], 9.19. The results for the Relative potency in assay [2] and in assay [4] were 38.5 and 2.6, respectively. Moreover, the Ratio in assay [5] was 1.9.

With `CCCCCCCCCC[C@H](O)[C@H]1CC[C@@H]([C@@H]2CC[C@H]([C@H](O)CCCCCCCC[C@@H](O)CC3=C[C@H](C)OC3=O)O2)O1`, the pIC50 is 9.08 in assay [1] and 9.48 in assay [3]. Also, the Relative potency is 75.8 in assay [2] and 1.3 in assay [4]. Moreover, the Ratio in assay [5] worked out at 2.5.

Take `CCCCCC[C@H](O)CCC[C@H](O)[C@H]1CC[C@H]([C@H]2CC[C@H]([C@H](O)CCCCCCCCCCCCC3=C[C@H](C)OC3=O)O2)O1` [SQUAMOCIN]: the pIC50 in assay [1] was 9.11; in assay [3] it was 9.23. In addition, the Relative potency in assay [2] was 42.3; in assay [4] it was 2.4. Moreover, the Ratio in assay [5] came out at 1.3.

For `CCCCCCCCCC[C@H](O)[C@H]1CC[C@H]([C@H]2CC[C@H]([C@H](O)CCCCCCCCCCCCC3=C[C@H](C)OC3=O)O2)O1` [BULLANIN], the pIC50 in assay [1] was 9.36; in assay [3], 9.49. Besides, the Relative potency turned out to be 78.1 in assay [2] and 1.3 in assay [4]. The Ratio in assay [5] came out at 1.4.

In the case of `CCCCCCCCCC[C@H](OC(C)=O)[C@H]1CC[C@@H]([C@@H]2CC[C@H]([C@@H](CCCCCCCCCC[C@H](CC3=C[C@H](C)OC3=O)OC(C)=O)OC(C)=O)O2)O1`, the figures for the negative logarithm of the IC50 (pIC50) in assay [1] and in assay [3] were 5.72 and 8.84, respectively. For the same compound, the Relative potency in assay [4] was determined as 5.8. In assay [5], the Ratio came out at 1300.

Turning to `CCCCCC[C@@H](CCC[C@H](OS(C)(=O)=O)[C@H]1CC[C@H]([C@H]2CC[C@H]([C@@H](CCCCCCCCCCCCC3=C[C@H](C)OC3=O)OS(C)(=O)=O)O2)O1)OS(C)(=O)=O`, the results for the pIC50 in assay [1] and in assay [3] were 5.69 and 7.85, respectively. This compound registered a Relative potency in assay [4] of 56. Also, the Ratio in assay [5] came to 144.

`CCCCC[C@H](O)CCCC[C@H](O)[C@H]1CC[C@H]([C@H]2CC[C@H]([C@H](O)CCCCCCCCCCCCC3=C[C@H](C)OC3=O)O2)O1` [MOTRILIN]: the pIC50 is 9.09 in assay [1] and 9.39 in assay [3]. The figures for the Relative potency in assay [2] and in assay [4] were 61 and 1.6, respectively. Besides, in assay [5], the Ratio is 2.

Consider `CCCCCCCCCC[C@H](O)[C@H]1CC[C@H]([C@H]2CC[C@H]([C@H](O)CCCCC(=O)CCCCCCCC3=C[C@H](C)OC3=O)O2)O1` [GUANACONE], for which the results for the pIC50 in assay [1] and in assay [3] were 8.68 and 8.82, respectively. In assay [4], the Relative potency came out at 6.1. The Ratio in assay [5] is 1.4.

Consider `CCCCCCCCCCC(=O)[C@H]1CC[C@@H]([C@@H]2CC[C@H]([C@H](O)CCCCCCCCCCC(=O)CC3=C[C@H](C)OC3=O)O2)O1`, for which the pIC50 in assay [1] was 9.22; in assay [3], 9.47. Further, the Relative potency in assay [2] came to 73.5; in assay [4], 1.4. Further, the Ratio in assay [5] was 1.8.

In the case of `CCCCCCCCCCC(=O)[C@H]1CC[C@H]([C@H]2CC[C@H](C(=O)CCCCC(=O)CCCCCCCC3=C[C@H](C)OC3=O)O2)O1`, the pIC50 in assay [1] was 8.60; in assay [3], 8.78. The compound also registered a Relative potency in assay [4] of 6.6. In addition, in assay [5], the Ratio was found to be 1.5.

For `CCCCCC[C@@H](CCC[C@H](OC(C)=O)[C@H]1CC[C@H]([C@H]2CC[C@H]([C@@H](CCCCCCCCCCCCC3=C[C@H](C)OC3=O)OC(C)=O)O2)O1)OC(C)=O`, the pIC50 in assay [1] is 5.53; in assay [3], 8.30. The compound also gave a Relative potency in assay [4] of 20. Also, the Ratio in assay [5] amounted to 587.

Take `CCCCCCCCCC[C@H](O)[C@H]1CC[C@H]([C@H]2CC[C@H]([C@H](O)CCCC/C(CCCCCCCC3=C[C@H](C)OC3=O)=N\O)O2)O1`: the figures for the negative logarithm of the IC50 (pIC50) in assay [1] and in assay [3] were 9.17 and 9.47, respectively. In addition, the results for the Relative potency in assay [2] and in assay [4] were 73.5 and 1.4, respectively. Moreover, the Ratio in assay [5] worked out at 2.

For the compound `CCCCCCCCCC[C@@H](O)[C@@H]1CC[C@@H]([C@@H]2CC[C@@H]([C@H](O)CCCCCCCCCC(O)CC3=CC(C)OC3=O)O2)O1` (stereo partly specified) [BULLATACIN], the pIC50 in assay [1] was 9.21; in assay [3], 9.29. Besides, the figures for the Relative potency in assay [2] and in assay [4] were 49 and 2, respectively. Besides, the Ratio in assay [5] came out at 1.2.

For the compound `CCCCCC(CCCC[C@H](OC(C)=O)[C@H]1CC[C@H]([C@H]2CC[C@H]([C@@H](CCCCCCCCCCCCC3=C[C@H](C)OC3=O)OC(C)=O)O2)O1)OC(C)=O` (stereo partly specified), the pIC50 was 6.61 in assay [1] and 8.68 in assay [3]. Further, in assay [4], the Relative potency amounted to 8.4. In assay [5], the Ratio is 118.

Turning to `CCCCCCCCCC[C@H](O)[C@H]1CC[C@H]([C@H]2CC[C@H]([C@H](O)CCCCC(O)CCCCCCCC3=C[C@H](C)OC3=O)O2)O1` (stereo partly specified), the results for the pIC50 in assay [1] and in assay [3] were 8.72 and 9.02, respectively. The figures for the Relative potency in assay [2] and in assay [4] were 26.3 and 3.8, respectively. Besides, the Ratio in assay [5] came out at 2.

For the compound `CCCCCCCCCC[C@H](O)[C@H]1CC[C@@H]([C@@H]2CC[C@H]([C@H](O)CCCCCCCCCC/C(CC3=C[C@H](C)OC3=O)=N\O)O2)O1`, the pIC50 in assay [1] was 9.54; in assay [3], 9.60. The results for the Relative potency in assay [2] and in assay [4] were 100 and 1, respectively. The Ratio in assay [5] amounted to 1.1.

Turning to `CCCCCCCCCC[C@H](OS(C)(=O)=O)[C@H]1CC[C@@H]([C@@H]2CC[C@H]([C@@H](CCCCCCCCCC[C@H](CC3=C[C@H](C)OC3=O)OS(C)(=O)=O)OS(C)(=O)=O)O2)O1`, the pIC50 in assay [1] is 6.36; in assay [3], 8.77. The Relative potency in assay [2] is 6.7. Besides, the Ratio in assay [5] turned out to be 260.
